Assay outcomes: PubChem, several laboratories
ROMK primary – modulators of human ROMK potassium channel | P48048 | Tet-inducible ROMK, thallium flux fluorescence; actives lie on both sides | B-score at 10 µM | 130,000 compounds, 2% hits;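 active means signal ratio slope over the read window, or its plate-corrected B-score, at least 3 SD from the plate mean, either direction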;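 further: B-score of the F/F0 ratio slope over 7 to 12 s after thallium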
Target sequence (P48048 whole entry, looked up): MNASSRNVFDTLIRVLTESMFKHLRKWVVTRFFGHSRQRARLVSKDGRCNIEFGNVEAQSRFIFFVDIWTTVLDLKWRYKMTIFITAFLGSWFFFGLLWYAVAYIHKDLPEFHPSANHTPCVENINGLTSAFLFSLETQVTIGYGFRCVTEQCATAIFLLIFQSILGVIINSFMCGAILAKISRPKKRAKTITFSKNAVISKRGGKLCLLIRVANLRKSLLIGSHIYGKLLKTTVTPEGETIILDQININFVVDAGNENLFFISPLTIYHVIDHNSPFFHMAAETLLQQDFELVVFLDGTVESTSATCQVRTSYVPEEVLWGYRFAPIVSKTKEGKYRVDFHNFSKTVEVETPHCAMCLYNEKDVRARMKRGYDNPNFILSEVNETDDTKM
Calb biofilm kill – mixtures killing C. albicans biofilm. inhibition, % at 7.6 µM. 120,000 compounds, 0.02% hits. C. albicans biofilm persisters + clotrimazole, fluorescence viability; primary screen in compound mixtures of four per well;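 further: compounds exposed to preformed 24 h biofilms for 48 h; 0% = untreated biofilm control and 100% = clotrimazole plus chlorhexidine kill blank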
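Incubation: 24 h biofilm formation, then 48 h compound exposure, 37 °C | Material: C. albicans biofilms | Buffer or medium: RPMI/MOPS medium, pH 7.0 | Measured by: 2-h Alamar Blue fluorescence, 535/590 nm excitation/emission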
ROMK retest – human ROMK channel modulation, retest confirmation. shares compounds with ROMK primary. ROMK thallium flux, fluorescence ratio; stronger effect = lower value. normalized thallium flux (F/F0 slope) at 10 µM. 3,000 compounds, 54% hits. AID 1917;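 active means Flux at 10 µM at least 3 SD below or above vehicle control mean in one or both replicates; inconclusive means no clear call, values can overlap the other calls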
Starred values were filed as active, the others as inactive. The entries come from a sample that favours hits as a whole.

`O=C(CN1CCN(c2ccc([N+](=O)[O-])cc2)CC1)Nc1ccccn1` gave ROMK primary -3.16*, Calb biofilm kill 6.3 and ROMK retest 0.0539*.
`O=C(N[C@@H](Cc1ccccc1)C(=O)O)c1c(F)c(F)c(F)c(F)c1F` gave Calb biofilm kill 21.6.
`O=c1c2ccccc2[nH]c(=S)n1CCN1CCN(Cc2ccccc2)CC1` gave ROMK primary -0.0356.
CCOC(=O)CNC(=O)Cn1cnc2c(nnn2-c2ccc(C)cc2)c1=O was read as ROMK primary 0.0286.
Screening COCCNC(=S)Nc1ccc2[nH]c(=O)[nH]c2c1 returned ROMK primary 1.81*, Calb biofilm kill 2.4 and ROMK retest 0.0723.
Screening C=CCOC(=O)C1=C(C)OC(N)=C(C#N)C1c1ccc2c(c1)OCO2 (stereo unspecified) returned ROMK primary -3.22* and ROMK retest 0.0849*.
`O=C1CC(/C=C/c2ccc(Cl)cc2)=Nc2ccccc2N1` gave ROMK primary -3.39*, Calb biofilm kill 7.3 and ROMK retest 0.0588*.
For O=C(/C=C/c1ccc(S(=O)(=O)N2CCOCC2)cc1)N(CCO)Cc1ccccc1 the results were ROMK primary 1.88 and Calb biofilm kill 11.6.
Screening CC(NC(=O)c1cc(COc2ccc3ncccc3c2)on1)c1ccc(F)cc1 (stereo unspecified) returned Calb biofilm kill 14.2.
Screening N#C/C(=C/c1ccc(N2CCCCC2)o1)C(=O)Nc1ccc2ccccc2c1 returned Calb biofilm kill 16.6.
Screening CCOc1cc(Cl)c(S(=O)(=O)NCc2ccccn2)cc1Cl returned ROMK primary 0.99.
Screening O=[N+]([O-])c1ccccc1S(=O)(=O)NCCC1=CCCCC1 returned ROMK primary -0.174.
`Oc1cnn(-c2ccccc2)c1` gave ROMK primary 0.346.
For N#C/C(=C\C1=C(N2CCOCC2)C(=C/c2cccc([N+](=O)[O-])c2)/CC1)C(=O)Nc1ccccc1F the results were ROMK primary -3.35*, Calb biofilm kill 13.3 and ROMK retest 0.0606*.
`CCOC(=O)C1CCCN(C(=O)c2sc3nc(C)nc(N(CC)CC)c3c2C)C1` (stereo unspecified) gave Calb biofilm kill 7.1.
`CCOC(=O)C1(CC2CCCCO2)CCN(S(=O)(=O)c2ccc(C)s2)CC1` (stereo unspecified) gave ROMK primary 0.839 and Calb biofilm kill 14.9.
`O=C(c1ccncc1)N1CCN(C(=O)c2ccncc2)CC1` gave ROMK primary 0.543.
CCNS(=O)(=O)c1ccc2c3c(cccc13)C(=O)N2 was read as ROMK primary 0.0865.
`COc1ccc(/C=C(\NC(=O)c2cccs2)C(=O)N2CCOCC2)cc1OC` gave Calb biofilm kill -0.5.
CC(C)COc1nc2c(c(=O)n(C)c(=O)n2C)n1C was read as Calb biofilm kill 0.3.
For CC(C)N(C(=O)CSc1nnnn1C1CCCC1)C(C)C the results were ROMK primary -0.711.
Screening Cc1sc2nc(CN3CCN(c4ccc(O)cc4)CC3)[nH]c(=O)c2c1C returned Calb biofilm kill 5.3.
For CC1(C)CCc2cc(-c3ccnc(=S)[nH]3)ccc2O1 the results were Calb biofilm kill 3.0 and ROMK retest 0.0837.
`CCCCCc1cc(=O)[nH]c(=S)[nH]1` gave Calb biofilm kill 17.1.
For CCCCCCCn1c(=N)n(CC(O)c2ccco2)c2ccccc21 (stereo unspecified) the results were ROMK primary -4.29*, Calb biofilm kill 32.1 and ROMK retest 0.0609*.
`Cc1ccc(CNC(=O)CSCc2ccc(F)cc2)cc1` gave ROMK primary -1.13 and Calb biofilm kill 14.4.
CCOC(=O)Nc1ccc2c(CN3CCN(S(=O)(=O)c4ccccc4)CC3)cc(=O)oc2c1 was read as Calb biofilm kill 7.7.
For O=C(Cn1c(C2CC2)nc2ccccc2c1=O)Nc1ccc(Br)cc1 the results were ROMK primary 0.256.
For CCCCCCCCOC(=O)c1c(CSC(=N)N)n(C)c2cc(Br)c(OC(C)=O)cc12 the results were Calb biofilm kill 14.6 and ROMK retest inconclusive.
`NS(=O)(=O)c1ccc(CCNC(=O)COC(=O)CCc2ccccc2)cc1` gave ROMK primary -1.05 and Calb biofilm kill 8.1.
For CCOC(=O)c1ccc(-n2c(O)c(/C=N/NC(=O)C3COc4ccccc4O3)c3ccccc3c2=O)cc1 (stereo unspecified) the results were Calb biofilm kill 1.3 and ROMK retest 0.0457*.
CCOc1ccc(N2C(=O)CC(N3CCN(C4CCc5ccccc5C4)CC3)C2=O)cc1 (stereo unspecified) was read as ROMK primary -2.13* and ROMK retest 0.0643*.
For O=C(CSc1ccc(-c2cccs2)nn1)N1CCCCCC1 the results were ROMK primary 0.0636 and Calb biofilm kill 6.6.
For CCN1C(=O)/C(=C/N(C(C)=O)c2ccccc2)N(c2ccccc2)C1=S the results were ROMK primary -3.81*.
For Cc1cc(=S)nc(-c2ccccn2)[nH]1 the results were ROMK primary 1.54 and Calb biofilm kill -2.6.
Screening O=C1c2ccccc2C(Nc2ccc3c(c2)OCCO3)N1Cc1ccccc1 (stereo unspecified) returned ROMK retest 0.0776.
For O=C(CN1CCC(c2nc3ccccc3s2)CC1)NCc1ccccc1 the results were ROMK primary -3.01*, Calb biofilm kill 14.0 and ROMK retest 0.0733.
For O=c1[nH]c(C2CCCCC2)nc2ccccc12 the results were ROMK primary -0.646 and Calb biofilm kill 2.7.
COC(=O)c1ccc(NC(=O)C2CC(=O)OC2c2ccccc2)cc1 (stereo unspecified) was read as Calb biofilm kill 29.9 and ROMK retest 0.0721.
O=C(Nc1ccc(F)cc1)Nc1nnc(-c2ccncc2)s1 was read as ROMK primary -2.12* and ROMK retest 0.0803.
Screening CC(C)Nc1nnc(SCC(=O)NCc2ccc3c(c2)OCO3)s1 returned ROMK primary -0.0611 and Calb biofilm kill 15.4.
Screening COCCNC(=O)CN1C(=O)COc2ccc(Cl)cc21 returned ROMK primary 1.74, Calb biofilm kill 5.9 and ROMK retest 0.0785.
Screening Cc1ncc(CN2CCN(CCC(C)C)C(CCO)C2)s1 (stereo unspecified) returned ROMK primary 0.0831 and Calb biofilm kill 29.2.
For O=C(O)CCCCCCCCCCP(=O)(c1ccccc1)c1ccccc1 the results were ROMK primary 0.0176 and Calb biofilm kill 17.7.
`Cc1sc2nc(CN(Cc3ccccc3)C(=O)NC3CCCCC3)[nH]c(=O)c2c1C` gave ROMK primary -2.05.
Screening CCC1=NN(C(=O)c2cccc(Br)c2)C(O)(c2ccc(Br)cc2)C1 (stereo unspecified) returned Calb biofilm kill 17.6.
`COc1ccc(S(=O)(=O)NC2CC(C)(C)NC(C)(C)C2)c(C)c1C` gave ROMK primary -0.423.
Screening Cc1cc(Cl)ccc1C(=O)C1CCCN(C(=O)CCn2cnnn2)C1 (stereo unspecified) returned ROMK primary 1.04 and Calb biofilm kill 5.5.
`CS(=O)(=O)c1nc(-c2ccc(F)cc2)cc(C(F)(F)F)n1` gave ROMK primary -2.55*, Calb biofilm kill 9.6 and ROMK retest 0.0583*.
